Laboratory results as given in ChEMBL document CHEMBL2321795, “Solubility-driven optimization of (pyridin-3-yl) benzoxazinyl-oxazolidinones leading to a promising antibacterial agent” (J Med Chem, 2013).
Converted amounts (≈) assume the structure as drawn.

Assays:
[1] = AUC in Sprague-Dawley rat at 10 mg/kg, po by LC-MS analysis; format: ADME, organism-based, Plasma; parameters: dose 10 mg/kg, route oral; conditions: Sprague-Dawley, plasma
Method in brief: (§1)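 Rats were dosed orally or by intravenous injection. For prodrugs, all parameters were based on the active parent antibacterial detected in plasma, and each prodrug dose was also given as an equivalent parent dose. Parameters were Cmax, Tmax, elimination T1/2, AUC from the concentration–time curve, clearance and oral bioavailability F.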

[2] = Aqueous solubility of the compound; conditions: aqueous (not further specified)
[3] = Tmax in Sprague-Dawley rat at 10 mg/kg, po by LC-MS analysis; format: ADME, organism-based; parameters: dose 10 mg/kg, route oral; conditions: in vivo; method in brief: as §1
[4] = Cmax in Sprague-Dawley rat at 10 mg/kg, po by LC-MS analysis; format: ADME, organism-based; parameters: dose 10 mg/kg, route oral; conditions: in vivo; method in brief: as §1
[5] = Elimination half life in Sprague-Dawley rat at 10 mg/kg, po by LC-MS analysis; format: ADME, organism-based; parameters: dose 10 mg/kg, route oral; conditions: in vivo, read-out: beta t1/2 (converted); method in brief: as §1
Staphylococcus aureus [6] = assay: Antibacterial activity against methicillin-resistant Staphylococcus aureus ATCC 33591 infected in po dosed systemic infection mouse model administered 1 hr post infection measured after 24 hrs; format: functional; conditions: ATCC 33591, po
Method in brief: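 Female ICR mice, 23–25 g, made neutropenic with cyclophosphamide ip, 150 mg/kg 4 days and 100 mg/kg 2 days before infection. Infected ip with about 0.5 mL of 10⁶ CFU/mL MRSA. Oral dosing 1 h post-infection at 5, 10, 20 and 40 mg/kg, with linezolid as control. ED₅₀ (dose treating 50% of infections) by Reed–Muench and Hill equation, 24 h after treatment.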

Staphylococcus aureus [7] = assay: Antibacterial activity against methicillin-sensitive Staphylococcus aureus ATCC 19636 infected in iv dosed systemic infection mouse model administered 1 hr post infection measured after 48 hrs; format: functional; conditions: ATCC 19636, iv
Method in brief: (§2)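 Female ICR mice weighing 20–22 g, six per group, received 0.5 mL of 10⁷–10⁸ CFU/mL S. aureus intraperitoneally as a lethal systemic challenge. Dosing was oral or intravenous 1 h post-infection at 2.5, 5, 10 and 20 mg/kg, with linezolid as comparator.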

[8] = AUC in Sprague-Dawley rat at 10 mg/kg, iv by LC-MS analysis; format: ADME, organism-based; parameters: dose 10 mg/kg, route intravenous; conditions: plasma
Method in brief: (§3)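 Rats dosed orally or by intravenous injection. AUC is the area under the plasma concentration–time curve. For the prodrug entries, all PK values were based on the amount of the active parent antibacterial detected, not the administered prodrug.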

[9] = Elimination half life in Sprague-Dawley rat at 10 mg/kg, iv by LC-MS analysis; format: ADME, organism-based; parameters: dose 10 mg/kg, route intravenous; conditions: in vivo, read-out: beta t1/2 (converted); method in brief: as §1
Staphylococcus aureus [10] = assay: Antibacterial activity against methicillin-sensitive Staphylococcus aureus ATCC 19636 infected in po dosed systemic infection mouse model administered 1 hr post infection measured after 48 hrs; format: functional; conditions: ATCC 19636, po; method in brief: as §2
[11] = Oral bioavailability in Sprague-Dawley rat at 10 mg/kg; format: ADME, organism-based; conditions: Sprague-Dawley, in vivo; method in brief: as §1
[12] = Mean resident time in Staphylococcus aureus systemic infection mouse model at 2.5 to 20 mg/kg, iv; format: ADME, organism-based; parameters: dose 2.5-20 mg/kg, route intravenous; conditions: in vivo
[13] = Clearance in Sprague-Dawley rat at 10 mg/kg, iv by LC-MS analysis; format: ADME, organism-based; parameters: dose 10 mg/kg, route intravenous; conditions: in vivo; method in brief: as §1
Enterococcus faecium = assay: Antibacterial activity against linezolid-resistant Enterococcus faecium after 16 hrs by NCCLS agar dilution method; format: functional
Method in brief: (§4)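 Agar dilution MIC. Stocks were 320 μg/mL in 50% aqueous DMSO, 2-fold serially diluted in sterile water, then diluted 10-fold into Mueller–Hinton agar to give 16–0.03125 μg/mL final. Organisms were grown in MH broth at 35 °C for 8 h and adjusted to 0.5 McFarland. They were spotted onto drug-containing plates with a multipoint inoculator and incubated at 35 °C for 16 h. Linezolid was the positive control.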

Staphylococcus aureus [14] = assay: Antibacterial activity against linezolid-resistant Staphylococcus aureus after 16 hrs by NCCLS agar dilution method; format: functional; method in brief: as §4
[15] = test system: Staphylococcus epidermidis; assay: Antibacterial activity against linezolid-resistant Staphylococcus epidermidis after 16 hrs by NCCLS agar dilution method; format: functional; method in brief: as §4
Staphylococcus aureus [16] = assay: Antibacterial activity against Staphylococcus aureus ATCC 29213 after 16 hrs by NCCLS agar dilution method; format: functional; conditions: ATCC 29213, 16 h; method in brief: as §4
Enterococcus faecalis [17] = assay: Antibacterial activity against linezolid-resistant Enterococcus faecalis after 16 hrs by NCCLS agar dilution method; format: functional; method in brief: as §4
Staphylococcus aureus [18] = assay: Antibacterial activity against methicillin-resistant Staphylococcus aureus after 16 hrs by NCCLS agar dilution method; format: functional; method in brief: as §4
Staphylococcus aureus [19] = assay: Antibacterial activity against methicillin-sensitive Staphylococcus aureus after 16 hrs by NCCLS agar dilution method; format: functional; method in brief: as §4
Enterococcus faecalis [20] = assay: Antibacterial activity against Enterococcus faecalis after 16 hrs by NCCLS agar dilution method; format: functional
Method in brief: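 Agar dilution MIC per NCCLS, 6 E. faecalis strains. Stock was 320 μg/mL in 50% water/DMSO, serially 2-fold diluted in sterile water, then 10-fold into Mueller–Hinton agar to give 16–0.03125 μg/mL final. Inocula came from MH broth cultures grown 8 h at 35 °C, adjusted to 0.5 McFarland and spotted by multipoint inoculator. Plates were read after 16 h at 35 °C.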

[21] = test system: Staphylococcus epidermidis; assay: Antibacterial activity against methicillin-sensitive Staphylococcus epidermidis after 16 hrs by NCCLS agar dilution method; format: functional; method in brief: as §4
Streptococcus pneumoniae = assay: Antibacterial activity against penicillin-resistant Streptococcus pneumoniae after 16 hrs by NCCLS agar dilution method; format: functional; method in brief: as §4
[22] = test system: Staphylococcus epidermidis; assay: Antibacterial activity against methicillin-resistant Staphylococcus epidermidis after 16 hrs by NCCLS agar dilution method; format: functional; method in brief: as §4
[23] = AUC in Sprague-Dawley rat at 15 mg/kg, po by LC-MS analysis; format: ADME, organism-based; parameters: dose 15 mg/kg, route oral; conditions: plasma; method in brief: as §3
[24] = Cmax in Sprague-Dawley rat at 15 mg/kg, po by LC-MS analysis; format: ADME, organism-based; parameters: dose 15 mg/kg, route oral; conditions: in vivo; method in brief: as §1
[25] = Elimination half life in Sprague-Dawley rat at 15 mg/kg, po by LC-MS analysis; format: ADME, organism-based; parameters: dose 15 mg/kg, route oral; conditions: in vivo, read-out: beta t1/2 (converted); method in brief: as §1
[26] = Oral bioavailability in Sprague-Dawley rat at 15 mg/kg; format: ADME, organism-based; conditions: in vivo; method in brief: as §1
[27] = Tmax in Sprague-Dawley rat at 15 mg/kg, po by LC-MS analysis; format: ADME, organism-based; parameters: dose 15 mg/kg, route oral; conditions: in vivo; method in brief: as §1

| SMILES | solubility [2] [mg/mL] | AUC [8] [ng·h/mL] | half-life [9] [h] | clearance [13] [mL/min/kg] | MIC (Staphylococcus aureus [18]) [µg/mL] | MIC (Staphylococcus aureus [19]) [µg/mL] | MIC (Enterococcus faecalis [20]) [µg/mL] | MIC [21] [µg/mL] | MIC (Streptococcus pneumoniae) [µg/mL] | MIC [22] [µg/mL] | further results |
| --- | --- | --- | --- | --- | --- | --- | --- | --- | --- | --- | --- |
| CN1C[C@@H](c2ccc(-c3ccc4c(c3)OC[C@H]3[C@H](COP(=O)([O-])[O-])OC(=O)N43)cn2)OC1=O.[Na+].[Na+] | 227 | 3160 | 4.88 | 40.3 | – | – | – | – | – | – | AUC [1]: 1660 ng·h/mL; Tmax [3]: 0.44 h; Cmax [4]: 524 ng/mL; half-life [5]: 4.61 h; ED50 (Staphylococcus aureus [6]): 5 mg/kg; ED50 (Staphylococcus aureus [7]): 14.2 mg/kg; ED50 (Staphylococcus aureus [10]): 6.65 mg/kg; bioavailability [11]: 52.5%; MRT [12]: 1.25 h |
| N#Cc1ccc(-c2ccc3c(c2)OC[C@H]2[C@H](COP(=O)([O-])[O-])OC(=O)N32)cn1.[Na+].[Na+] | 15 | – | – | – | – | – | – | – | – | – | AUC [1]: 81.1 ng·h/mL; Tmax [3]: 1.31 h; Cmax [4]: 15.2 ng/mL; half-life [5]: 3.17 h |
| Cn1nnc(-c2ccc(-c3ccc(N4C[C@H](CO)OC4=O)cc3F)cn2)n1 [TEDIZOLID] | – | – | – | – | – | – | – | – | – | – | MIC (Enterococcus faecium): 2 µg/mL (≈ 5.4 µM); MIC (Staphylococcus aureus [14]): 8 µg/mL (≈ 21.6 µM); MIC [15]: 2 µg/mL (≈ 5.4 µM); MIC (Staphylococcus aureus [16]): 0.25 µg/mL (≈ 0.675 µM); MIC (Enterococcus faecalis [17]): 2 µg/mL (≈ 5.4 µM) |
| CC(C)(O)c1ccc(-c2ccc3c(c2)OC[C@H]2[C@H](CO)OC(=O)N32)cn1 | – | – | – | – | 1 (≈ 2.81 µM) | 1 (≈ 2.81 µM) | 4 (≈ 11.2 µM) | 1 (≈ 2.81 µM) | 2 (≈ 5.61 µM) | 2 (≈ 5.61 µM) | – |
| O=C1O[C@@H](CO)[C@@H]2COc3cc(-c4ccc(CO)nc4)ccc3N12 | – | – | – | – | 1 (≈ 3.05 µM) | 1 (≈ 3.05 µM) | 4 (≈ 12.2 µM) | 0.5 (≈ 1.52 µM) | 2 (≈ 6.09 µM) | 0.5 (≈ 1.52 µM) | – |
| CN1C[C@H](c2ccc(-c3ccc4c(c3)OC[C@H]3[C@H](CO)OC(=O)N43)cn2)OC1=O | – | – | – | – | 1 (≈ 2.52 µM) | 1 (≈ 2.52 µM) | 2 (≈ 5.03 µM) | 0.5 (≈ 1.26 µM) | 2 (≈ 5.03 µM) | 1 (≈ 2.52 µM) | – |
| N=C(N)NCCC[C@H](N)C(=O)O.N=C(N)NCCC[C@H](N)C(=O)O.O=C1OC(COP(=O)(O)O)CN1c1ccc(-c2ccc3c(c2)OC[C@H]2[C@H](CO)OC(=O)N32)cn1 (stereo partly drawn) | – | 1800 | 0.26 | 46.3 | – | – | – | – | – | – | AUC [23]: 914 ng·h/mL; Cmax [24]: 416 ng/mL; half-life [25]: 1.45 h; bioavailability [26]: 32.6%; Tmax [27]: 0.25 h |
| O=C1OC(COP(=O)([O-])[O-])CN1c1ccc(-c2ccc3c(c2)OC[C@H]2[C@H](CO)OC(=O)N32)cn1.[Na+].[Na+] (stereo partly drawn) | 534 | 4000 | 1 | 33.8 | – | – | – | – | – | – | AUC [23]: 1230 ng·h/mL; Cmax [24]: 650 ng/mL; half-life [25]: 1.61 h; bioavailability [26]: 19.7%; Tmax [27]: 0.25 h |
